# Measurements collected from several papers.
# Protocols differ between the studies behind these lines.
# Target: Phosphatidylinositol 3-kinase C2 domain-containing subunit gamma (PIK3C2G, Homo sapiens, UniProt O75747)
# One construct used (O75747 1-1486): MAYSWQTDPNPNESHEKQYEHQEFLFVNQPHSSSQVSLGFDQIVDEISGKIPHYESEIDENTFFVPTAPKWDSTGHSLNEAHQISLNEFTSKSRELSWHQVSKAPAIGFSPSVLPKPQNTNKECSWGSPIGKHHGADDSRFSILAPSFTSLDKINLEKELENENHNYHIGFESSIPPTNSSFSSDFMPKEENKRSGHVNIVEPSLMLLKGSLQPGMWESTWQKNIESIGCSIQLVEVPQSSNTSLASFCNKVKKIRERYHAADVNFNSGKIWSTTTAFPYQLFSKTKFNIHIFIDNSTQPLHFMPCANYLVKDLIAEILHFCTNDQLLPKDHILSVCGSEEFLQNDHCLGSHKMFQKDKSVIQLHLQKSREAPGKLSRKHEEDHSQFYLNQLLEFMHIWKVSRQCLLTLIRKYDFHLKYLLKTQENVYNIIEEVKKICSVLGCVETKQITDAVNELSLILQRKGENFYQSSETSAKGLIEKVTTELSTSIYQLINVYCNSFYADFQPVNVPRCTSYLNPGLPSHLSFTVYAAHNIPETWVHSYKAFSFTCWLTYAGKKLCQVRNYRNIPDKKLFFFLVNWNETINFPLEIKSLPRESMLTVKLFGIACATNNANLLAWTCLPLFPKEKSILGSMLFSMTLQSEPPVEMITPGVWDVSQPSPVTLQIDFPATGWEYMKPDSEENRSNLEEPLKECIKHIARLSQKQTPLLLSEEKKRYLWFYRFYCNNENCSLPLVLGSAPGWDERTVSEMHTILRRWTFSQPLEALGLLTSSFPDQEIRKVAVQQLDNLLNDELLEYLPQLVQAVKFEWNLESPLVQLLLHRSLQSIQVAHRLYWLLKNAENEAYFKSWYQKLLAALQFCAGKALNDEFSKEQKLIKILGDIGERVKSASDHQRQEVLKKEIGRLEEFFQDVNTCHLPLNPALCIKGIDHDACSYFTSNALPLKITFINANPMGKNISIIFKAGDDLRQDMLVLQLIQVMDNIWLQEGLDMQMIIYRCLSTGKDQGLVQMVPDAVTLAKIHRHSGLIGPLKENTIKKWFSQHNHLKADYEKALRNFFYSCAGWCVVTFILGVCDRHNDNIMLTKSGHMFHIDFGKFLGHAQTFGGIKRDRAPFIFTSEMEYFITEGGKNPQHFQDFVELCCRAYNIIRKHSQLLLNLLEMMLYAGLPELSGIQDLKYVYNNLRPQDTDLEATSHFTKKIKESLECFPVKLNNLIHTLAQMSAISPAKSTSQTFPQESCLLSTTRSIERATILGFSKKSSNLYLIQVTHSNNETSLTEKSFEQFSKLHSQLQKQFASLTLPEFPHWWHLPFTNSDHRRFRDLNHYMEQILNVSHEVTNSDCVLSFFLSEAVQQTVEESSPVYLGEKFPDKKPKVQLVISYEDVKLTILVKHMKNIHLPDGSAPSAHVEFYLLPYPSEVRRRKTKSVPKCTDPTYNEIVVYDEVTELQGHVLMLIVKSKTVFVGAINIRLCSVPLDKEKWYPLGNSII
Structure (SMILES),test,conditions,remaining binding
C=CC(=O)N1CCC(C(=O)NCC(=O)N2CCN(c3nc(-c4cnc(N)nc4C(F)F)nc(N4CCOCC4)n3)CC2)CC1,"binding, competition with immobilised ligand",1 µM,16%
C[C@@H](c1cccc(C#N)c1)n1cc(Cl)cc(C(N)=O)c1=N,"cell-free assay, competition with immobilised ligand",1 µM,84%
N[C@@H]1CCN(c2nccc(-c3cnn4ncccc34)n2)C1,binding,1 µM,100%
CNC(=O)[C@@H]1CC[C@@H](n2c(-c3ccc4cnccc4c3)nc3ccc(C(=O)NCc4cccc(C(N)=O)c4)cc32)C1,"binding, competition with immobilised ligand",1 µM,100%
F[C@@H]1CCN(c2nccc(-c3cnn4ncccc34)n2)C1,binding,1 µM,82%
CNCc1ccccc1-c1csc([C@@H](C)Nc2nc(C)nc3cc(OC)c(OC)cc23)c1,"cell-free assay, competition with immobilised ligand",1 µM,59%
COc1ncc2cc3ccccc3nc2c1C#N,"cell-free assay, competition with immobilised ligand",5 µM,84%
O=C(NCC1CCOCC1)c1n[nH]cc1NC(=O)c1c(F)cccc1F,"binding, competition with immobilised ligand",1 µM,100%
O=C(c1ccc(Nc2ncc(Cl)c(-c3ccc(Cl)s3)n2)cc1)N1CCC(N2CCCC2)CC1,"binding, competition with immobilised ligand",1 µM,100%
Nc1ncc2c(n1)-c1c([nH]c3ccc(C#CC4CC4)cc13)CCCC2,"binding, competition with immobilised ligand",1 µM,92%
O=C(NCCCN1CCOCC1)c1ccc(Nc2nccc(-c3cc4ccccc4s3)n2)cc1,"binding, competition with immobilised ligand",1 µM,68%
CN(c1nccc(-c2cnn3ncccc23)n1)C1CC1,binding,1 µM,99%
N#CC1(c2ccccn2)CCN(Cc2cc(C(=O)N3CCCC3)c(=O)n3ccccc23)CC1,"cell-free assay, competition with immobilised ligand",1 µM,73%
O=C(c1ccc(Nc2ncc(Cl)c(-c3cc4ccccc4s3)n2)cc1)N1CCC(N2CCCC2)CC1,"binding, competition with immobilised ligand",1 µM,96%
CCS(=O)(=O)c1cc2cc(C[C@](O)(CC(C)(C)c3ccc(F)cc3C(N)=O)C(F)(F)F)[nH]c2cn1,"cell-free assay, competition with immobilised ligand",1 µM,100%
CN(C)c1nccc(-c2cnn3ncccc23)n1,binding,1 µM,100%
COc1ccc2c(O[C@@H]3C[C@H]4C(=O)N[C@]5(C(=O)O)CC5/C=C\CCCCC[C@H](NC(=O)OC5CCCC5)C(=O)N4C3)cc(-c3csc(NC(=O)C(C)C)n3)nc2c1C (some centres unmarked),"cell-free assay, competition with immobilised ligand",1 µM,86%
CN(C)c1nccc(-c2cnc3ncccn23)n1,binding,1 µM,51%
CC(=O)N1CCC(c2ccc(C(=O)NC3=NCCN3)cc2C(F)(F)F)CC1,"cell-free assay, competition with immobilised ligand",1 µM,85%
COc1cnc(Nc2cccc(S(N)(=O)=O)c2)nc1N1CCN(c2ccccc2)CC1,"binding, competition with immobilised ligand",1 µM,79%
